Experimental data reported in ChEMBL document CHEMBL1156077, “Piperazinyl-glutamate-pyrimidines as potent P2Y12 antagonists for inhibition of platelet aggregation” (Bioorg Med Chem Lett, 2009).
pKi: −log10 of the molar value.

What was measured:
[1] = Selectivity for human P2Y12 receptor over P2Y13
[2] = Selectivity for human P2Y12 receptor over P2Y1
P2Y purinoceptor 12 [3] = target: T1, P2Y purinoceptor 12 (Homo sapiens, UniProt Q9H244); assay: Ratio of compound IC50 to AZD-6140 IC50 for P2Y12 receptor in human platelet rich plasma assessed as inhibition of ADP-induced platelet aggregation by light transmission aggregometry
T1 sequence (Q9H244 whole entry): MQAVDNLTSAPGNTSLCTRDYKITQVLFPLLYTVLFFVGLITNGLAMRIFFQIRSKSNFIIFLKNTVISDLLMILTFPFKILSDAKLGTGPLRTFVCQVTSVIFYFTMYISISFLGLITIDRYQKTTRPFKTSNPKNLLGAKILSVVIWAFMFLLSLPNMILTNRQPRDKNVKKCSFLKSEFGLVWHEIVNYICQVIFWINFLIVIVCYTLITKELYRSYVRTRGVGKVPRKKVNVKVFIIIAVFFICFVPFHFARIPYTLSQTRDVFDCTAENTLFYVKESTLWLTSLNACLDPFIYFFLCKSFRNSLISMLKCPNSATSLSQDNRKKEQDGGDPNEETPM
Method in brief: (§1)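 Human platelet-rich plasma was pre-incubated 5 min at 37 °C with compound across seven concentrations (10 down to 0.156). Aggregation was started with ADP (20, final) and followed by light transmission at 626 nm for 15 min at 37 °C. Duplicate concentration-response data were read at the 15-min end-point. IC50 was divided by the IC50 of AZD-6140 run on the same plate.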

P2Y purinoceptor 12 [4] = target: T1, P2Y purinoceptor 12; assay: Ratio of compound IC50 to thienopyrimidine IC50 for P2Y12 receptor in human platelet rich plasma assessed as inhibition of ADP-induced platelet aggregation by light transmission aggregometry
Method in brief: as §1, with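 “the thienopyrimidine reference” for “AZD-6140”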

P2Y purinoceptor 12 [5] = target: T1, P2Y purinoceptor 12; assay: Binding affinity at human recombinant P2Y12 receptor expressed in CHO cells by radioligand binding assay; type: cell-based
Method in brief: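 Washed membranes from CHO cells transfected with synthetic human P2Y12 gene. Compounds as 7-point threefold dilutions, triplicate, 1 h at room temperature. Nonspecific binding defined with 300 nM 2-MeSADP. Filtered, washed with ice-cold Tris pH 7.4. Single-site fit; IC50 converted to Ki by Cheng–Prusoff, geometric mean of n≥2.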

Row | fold change (FC) [1] | fold change (FC) [2] | Ratio IC50 (P2Y purinoceptor 12 [3]) | Ratio IC50 (P2Y purinoceptor 12 [4]) | pKi (P2Y purinoceptor 12 [5]) | SMILES
1 | > 340 | > 340 | 2.8 | 0.8 | 7.72 | CCCCOC(=O)N1CCN(C(=O)[C@H](CCC(=O)O)NC(=O)c2cc(OC3CCN(C(C)C)CC3)nc(-c3ccccc3)n2)CC1
2 | > 340 | > 340 | 1.3 | 0.3 | 8.57 | CCCCCOC(=O)N1CCN(C(=O)[C@H](CCC(=O)O)NC(=O)c2cc(N3CCN(C)CC3)nc(-c3ccccc3)n2)CC1
3 | > 340 | > 340 | 0.7 | 0.2 | 8.54 | CCCCCOC(=O)N1CCN(C(=O)[C@H](CCC(=O)O)NC(=O)c2cc(N3CCC(N4CCOCC4)CC3)nc(-c3ccccc3)n2)CC1
4 | > 340 | > 340 | 8.5 | 1.7 | 7.51 | CCCCCOC(=O)N1CCN(C(=O)[C@H](CCC(=O)O)NC(=O)c2nc(OCC3CCNCC3)cc(-c3ccccc3)n2)CC1
5 | > 340 | > 340 | 2 | 0.3 | 8.80 | CCCCCOC(=O)N1CCN(C(=O)[C@H](CCC(=O)O)NC(=O)c2cc(N3CCC(CC(=O)N4CCCC4)CC3)nc(-c3ccccc3)n2)CC1
6 | > 340 | > 340 |  |  | 8.28 | CCCCCOC(=O)N1CCN(C(=O)[C@H](CCC(=O)O)NC(=O)c2nc(NCCOC)cc(-c3ccccc3)n2)CC1
7 | > 340 | > 340 | 1.7 | 0.3 | 7.96 | CCCCOC(=O)N1CCN(C(=O)[C@H](CCC(=O)O)NC(=O)c2cc(OC3CCNCC3)nc(-c3ccccc3)n2)CC1
8 | > 340 | > 340 | 0.7 | 0.1 | 8.66 | CCCCCOC(=O)N1CCN(C(=O)[C@H](CCC(=O)O)NC(=O)c2cc(N3CCC(CNCC)CC3)nc(-c3ccccc3)n2)CC1
9 | > 340 | > 340 | 1.5 | 0.3 | 8.64 | CCCCCOC(=O)N1CCN(C(=O)[C@H](CCC(=O)O)NC(=O)c2cc(N3CCN(CCOC)CC3)nc(-c3ccccc3)n2)CC1
10 | > 340 | > 340 | 3.7 | 1 | 7.92 | CCCCOC(=O)N1CCN(C(=O)[C@H](CCC(=O)O)NC(=O)c2cc(OCCOC)nc(-c3ccccc3)n2)CC1
11 | > 340 | > 340 |  |  | 8.13 | CCCCCOC(=O)N1CCN(C(=O)[C@H](CCC(=O)O)NC(=O)c2nc(-c3ccccc3)cc(N3CCC(OC)CC3)n2)CC1
12 | > 340 | > 340 |  |  | 8.08 | CCCCCOC(=O)N1CCN(C(=O)[C@H](CCC(=O)O)NC(=O)c2nc(-c3ccccc3)cc(N3CCC(CCOC)CC3)n2)CC1
13 | > 340 | > 340 | 2.7 | 0.4 | 8.85 | CCCCOC(=O)N1CCN(C(=O)[C@H](CCC(=O)O)NC(=O)c2cc(N3CCC(OC)CC3)nc(-c3ccccc3)n2)CC1
14 | > 340 | > 340 | 1.1 | 0.2 | 8.89 | CCCCOC(=O)N1CCN(C(=O)[C@H](CCC(=O)O)NC(=O)c2cc(N3CCC(N4CCOCC4)CC3)nc(-c3ccccc3)n2)CC1
15 | > 340 | > 340 | 1.5 | 0.2 | 8.68 | CCCCCOC(=O)N1CCN(C(=O)[C@H](CCC(=O)O)NC(=O)c2cc(N3CCN(CC(=O)N4CCCC4)CC3)nc(-c3ccccc3)n2)CC1
16 | > 340 | > 340 |  |  | 7.46 | CCCCCOC(=O)N1CCN(C(=O)[C@H](CCC(=O)O)NC(=O)c2nc(NC3CCN(C(C)C)CC3)cc(-c3ccccc3)n2)CC1

Row | fold change (FC) [1] | fold change (FC) [2] | Ratio IC50 (P2Y purinoceptor 12 [3]) | Ratio IC50 (P2Y purinoceptor 12 [4]) | pKi (P2Y purinoceptor 12 [5]) | SMILES
17 | > 340 | > 340 | 1.7 | 0.4 | 8.38 | CCCCCOC(=O)N1CCN(C(=O)[C@H](CCC(=O)O)NC(=O)c2nc(-c3ccccc3)cc(N3CCC(CCN4CCCC4)CC3)n2)CC1
18 | > 340 | > 340 | 3.7 | 0.5 | 8.24 | CCCCCOC(=O)N1CCN(C(=O)[C@H](CCC(=O)O)NC(=O)c2cc(OCC3CCN(C)CC3)nc(-c3ccccc3)n2)CC1
19 | > 340 | > 340 | 1.6 | 0.3 | 9.17 | CCCCCOC(=O)N1CCN(C(=O)[C@H](CCC(=O)O)NC(=O)c2cc(N3CCC(CC(=O)NCC)CC3)nc(-c3ccccc3)n2)CC1
20 | > 340 | > 340 | 4.3 | 1.1 | 7.14 | CCCCOC(=O)N1CCN(C(=O)[C@H](CCC(=O)O)NC(=O)c2cc(OCCN(CC)CC)nc(-c3ccccc3)n2)CC1
21 | > 340 | > 340 |  |  | 6.91 | CCCCOC(=O)N1CCN(C(=O)[C@H](CCC(=O)O)NC(=O)c2cc(OC(CC)C(=O)N(CC)CC)nc(-c3ccccc3)n2)CC1 (stereo not given in full)
22 | > 340 | > 340 |  |  | 7.96 | CCCCCOC(=O)N1CCN(C(=O)[C@H](CCC(=O)O)NC(=O)c2nc(-c3ccccc3)cc(N3CCOCC3)n2)CC1
23 |  |  | 0.8 | 0.2 | 8.77 | CCCCOC(=O)N1CCN(C(=O)[C@H](CCC(=O)O)NC(=O)c2cc(N3CCC(N4CCCC4)CC3)nc(-c3ccccc3)n2)CC1
24 | > 340 | > 340 |  |  | 8.12 | CCCCCOC(=O)N1CCN(C(=O)[C@H](CCC(=O)O)NC(=O)c2cc(N3CCC(C)CC3)nc(-c3ccccc3)n2)CC1
25 | > 340 | > 340 |  |  | 6.74 | CCCCCOC(=O)N1CCN(C(=O)[C@H](CCC(=O)O)NC(=O)c2nc(OCCN(CC)CC)cc(-c3ccccc3)n2)CC1
26 | > 340 | > 340 |  |  | 8.09 | CCCCCOC(=O)N1CCN(C(=O)[C@H](CCC(=O)O)NC(=O)c2nc(-c3ccccc3)cc(N3CCC(COCCOC)CC3)n2)CC1
27 | > 340 | > 340 |  |  | 8.92 | CCCCCOC(=O)N1CCN(C(=O)[C@H](CCC(=O)O)NC(=O)c2nc(OCCOC)cc(-c3ccccc3)n2)CC1
28 | > 340 | > 340 |  |  | 7.85 | CCCCCOC(=O)N1CCN(C(=O)[C@H](CCC(=O)O)NC(=O)c2nc(-c3ccccc3)cc(N3CCN(C(=O)N(C)C)CC3)n2)CC1
29 | > 340 | > 340 |  |  | 8.00 | CCCCCOC(=O)N1CCN(C(=O)[C@H](CCC(=O)O)NC(=O)c2nc(-c3ccccc3)cc(N3CCC(OCCO)CC3)n2)CC1
30 | > 340 | > 340 |  |  | 7.42 | CCCCCOC(=O)N1CCN(C(=O)[C@H](CCC(=O)O)NC(=O)c2nc(NCCCN(C)C)cc(-c3ccccc3)n2)CC1
31 | > 340 | > 340 |  |  | 7.72 | CCCCCOC(=O)N1CCN(C(=O)[C@H](CCC(=O)O)NC(=O)c2nc(NCC3CCNC3)cc(-c3ccccc3)n2)CC1 (stereo not given in full)
